Many of the other results were omitted from the sample, so hits are more common in it than they were.
Glyco luc inh: blocks N-linked glycosylation in D54 reporter cells; AID 588692; hit rate 0.23% among 360,000; D54 ERlucT glycosylation luciferase reporter, 24 h; percent of 100 nM tunicamycin response; reporter increase, % at 12.5 µM;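 active means mean luciferase reporter signal, scaled so untreated is 0 and the glycosylation-blocking control 100, at or above a set limit in every replicate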;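 further: luciferase carries N-glycosylation sites so blocking glycosylation raises the light; 0% = median of neutral control wells and 100% = median of 100 nM tunicamycin wells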
ALR H2O2 inh: inhibitors of human sulfhydryl oxidase ALR; purified ALR, DTT oxidation, H2O2 HRP-luminol luminescence; inhibition, % (test concentration not listed); hit rate 3.8% among 290,000; AID 485317;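 active means mean replicate inhibition above about 79%, with every replicate also reaching it, limit read from the data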
Target sequence (P55789 whole entry, looked up): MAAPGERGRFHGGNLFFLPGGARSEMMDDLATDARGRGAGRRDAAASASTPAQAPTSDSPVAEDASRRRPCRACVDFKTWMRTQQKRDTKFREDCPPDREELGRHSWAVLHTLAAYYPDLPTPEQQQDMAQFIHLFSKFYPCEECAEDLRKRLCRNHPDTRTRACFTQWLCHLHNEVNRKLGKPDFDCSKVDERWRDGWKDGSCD
T cell HTS: modulates CD8 T cell binding to vesicles; 2C CD8+ T cell-vesicle binding, flow cytometry; stronger effect = lower value; response (vesicle binding), % at 7 µM; hit rate 0.068% among 330,000;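 active means response, share of CD8 T cells binding vesicles, and their 90th percentile fluorescence all below set limits, cut at about 80% in these data, passing the limit was not always enough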;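 further: values below 100% mean blocked vesicle binding to the CD8+ T cells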
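material = purified 2C TCR transgenic mouse naive CD8+ T cells | controls = Unloaded micro-vesicles (low), QL9 vesicles with 0.7% DMSO (high) | detection = cytometric PE anti-B7-1 and Alexa647 anti-CD8 signals after 1% paraformaldehyde fixation | incubation = binding step 1.5 h, 37 °C, antibody labelling 20 min, ice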
The depositor's hits bear a star; i = inactive; ? = inconclusive; . = no result shown.

SMILES	Glyco luc inh	ALR H2O2 inh	T cell HTS
CC(=O)N1CCN=C1SCc1ccc(Cl)cc1	4.0	98.2*	340.1
O=C(Cn1c(=O)oc2ccccc21)Nc1n[nH]c(=S)s1	2.0	.	852.4
CON(C)C(=O)/C=C/CCCCNC(=O)OC(C)(C)C	3.6	.	195.7
O=C(CCN1CCc2ccccc2C(c2ccccc2)C1)c1ccc2c(c1)OCCO2 (stereo not drawn)	1.8	97.4*	203.9
COC(=O)c1c(NC(=O)/C=C/c2ccco2)sc2c1CCC2	4.9	91.7*	453.6
Cc1cccc(-c2nc3c(c(=O)c4ccccc4n3C)c(=O)n2-c2ccccc2)c1	-2.5	-1.1	291.2
CCc1nc2c(OCCn3cccc3)cccn2c1N(C)C(=O)c1ccc(OC)cc1	-0.8	.	.
CCN(CC)S(=O)(=O)c1ccc(C(=O)Nc2ccc3c(c2)OCO3)cc1	1.3	-12.3	177.5
COc1ccc(N2CCc3c(C)nc4c(OC)cc(OC)cc4c32)cc1	?	-18.1	151.5
CCn1c(-c2ccc(N(C)C)cc2)nc2ccccc21	-6.6	98.7*	252.4
C=CCNc1nc(Cl)nc(NCc2ccco2)n1	-0.4	37.4	830.9
Cc1ccc2nsnc2c1NC(=O)c1ccc([N+](=O)[O-])o1	?	-29.9	298.9
O=[N+]([O-])c1cc2c(cc1/C=N/n1c(-c3ccccc3)n[nH]c1=S)OCO2	0.8	87.1*	353.6
COC(=O)c1cccc(NC(=S)Nc2cccc(Cl)c2C)c1	0.7	-0.6	300.2
COc1ccc(C(=O)Nc2ccc(S(=O)(=O)NC(C)=O)cc2)cc1[N+](=O)[O-]	-0.2	99.0*	301.8
COc1ccc(CCNC(=O)c2c(O)c3cc(OC)c(OC)cc3[nH]c2=O)cc1OC	-5.1	.	.
COc1ccc(C(C(=O)NC(C)(C)C)N(C(=O)CCC(=O)Nc2cc(C)on2)c2c(C)cccc2C)cc1 (stereo not drawn)	-1.2	1.0	364.5
O=C(c1ccc(OCCN2CCCCC2)cc1)c1c(-c2ccc(O)cc2)sc2cc(O)ccc12	-3.3	90.9*	512.6
N#Cc1cc(N)ccc1Sc1ccc(Cl)cc1	0.0	21.2	424.1
CC(Cl)C(=O)NC(=O)NC12CC3CC(CC(C3)C1)C2 (stereo not drawn)	-2.5	-8.6	329.3
COc1cc(/C=N/n2c(-c3ccccc3)n[nH]c2=S)ccc1O	-2.8	98.8*	209.5
CCc1nnc(NS(=O)(=O)c2ccc(NC(=S)NC(=O)c3ccccc3)cc2)s1	2.4	95.7*	299.1
N#Cc1ccccc1NC(=O)CSc1n[nH]c(-c2ccco2)n1	2.7	-1.9	101.0
O=C(Nc1cc(C2CC2)nn1-c1ccccc1)c1ccc(F)cc1	0.5	1.8	443.3
Cc1ccc(-c2nc3ccccc3[nH]2)s1	-6.1	43.6	613.6
SMILES	Glyco luc inh	ALR H2O2 inh	T cell HTS
CCOC(CNc1ncnc2sc(-c3ccccc3)cc12)OCC	-3.1	96.7*	186.0
CC(/C=C1\SC(=S)N(CCCC(=O)Nc2ccc(C(=O)O)c(O)c2)C1=O)=C\c1ccccc1	.	97.4*	443.1
CC(C)CCNC(=O)[C@@H](Cc1ccccc1)NC(=O)CC[C@H]1O[C@@H](n2ccc(=O)[nH]c2=O)[C@H](O)[C@@H]1O	2.5	.	.
O=C(COC(=O)CNC(=O)c1ccccc1Cl)NC1CC1	1.3	-5.1	193.0
COc1cc(CN(C)C(=O)C(=O)c2c[nH]c3ccccc23)ccc1O	2.4	.	.
Cc1nnc(SCc2nc3sc4c(c3c(=O)[nH]2)CCCC4)[nH]c1=O	2.9	98.4*	293.2
O=C(COC(=O)CCc1ccccc1)NC1CCS(=O)(=O)C1 (stereo not drawn)	3.1	-1.1	849.3
O=C(NNC(=S)Nc1ccc(F)cc1)c1cccc([N+](=O)[O-])c1	-0.7	.	304.5
Cc1ccn2cc(-c3cccc(S(=O)(=O)N4CC(C)OC(C)C4)c3)nc2c1 (stereo not drawn)	1.5	97.1*	490.7
CCCCn1c(N)c(N(CC(C)C)C(=O)CSc2ccc3c(c2)OCCO3)c(=O)[nH]c1=O	2.8	.	i
Cc1cccc(NC(=O)c2ccccc2C(=O)Nc2cccc(C)c2)c1	-0.2	-2.7	419.9
O=C(Nc1ccc(O)cc1)C1CC=CCC1 (stereo not drawn)	2.5	98.5*	i
COc1cccc(CN2CCNC(=O)C2CC(=O)NCCCC2CCCC2)c1OC (stereo not drawn)	-3.7	4.4	147.7
O=c1cc(-c2ccccc2Cl)oc2c(NS(=O)(=O)c3cc(Cl)cc(Cl)c3O)ccc(O)c12	-6.0	97.2*	211.7
O=[N+]([O-])c1cc2c(cc1/C=N/n1c(-c3ccccn3)n[nH]c1=S)OCO2	-0.3	21.2	482.9
O=S(=O)(Nc1ccc(F)cc1)c1ccc(S(=O)(=O)N2CCOCC2)cc1	-3.9	-5.0	241.7
CC1CN(C(=O)COC(=O)c2ccc3ccccc3c2)CC(C)O1 (stereo not drawn)	2.3	.	.
CCn1c(N)[n+](CC(=O)Nc2ccc(SC(F)F)cc2)c2ccccc21	-3.4	88.7*	99.5
Cc1ccc(N(CC(O)CN2CCCCC2)S(=O)(=O)c2ccc(C)cc2)cc1 (stereo not drawn)	-1.9	-24.9	393.5
CCOc1ccc(N2C(=O)CNC2=S)cc1	1.2	90.9*	248.2
Clc1ccccc1CSc1nnc(-c2ccccn2)n1Cc1ccco1	-2.8	92.5*	592.6
Nc1ccc(-c2nc3ccc(-c4nc5ccccc5o4)cc3[nH]2)cc1	12.5	48.1	172.7
COc1cc(NC(=O)CCCN2C(=O)NC(C)(C)C2=O)cc(OC)c1	1.9	-22.0	370.6
c1cncc(Nc2c3ccccc3nc3ccccc23)c1	11.2	4.8	277.4
O=C1CSC(c2cccnc2)N1CC1CC1 (stereo not drawn)	-0.1	.	223.2
SMILES	Glyco luc inh	ALR H2O2 inh	T cell HTS
O=C(NC1CCCC1)c1ccc2c(c1)N(Cc1ccc(F)cc1)CCS2	-3.5	38.8	489.5
CCOc1cc([N+](=O)[O-])cc(/C=N/NC(=O)c2c(-c3ccccc3)noc2C)c1O	0.6	-1.6	87.0
O=C(NCCCc1ccccc1)C1CC1	3.5	-2.7	317.0
CCN(CC)S(=O)(=O)c1ccc(Cl)c(NC(=O)COC(=O)c2ccc(O)cc2)c1	-0.8	-5.7	311.0
CC(C)n1ncc2c(C(=O)NCCc3ccc(S(N)(=O)=O)cc3)cc(C3CC3)nc21	0.9	.	.
COCCNC(=O)Cn1c(=O)n(CCCC(=O)NCc2ccc3c(c2)OCO3)c(=O)c2sccc21	1.6	.	634.7
O=C1CN(c2ccccc2)C(=S)N1C(=O)c1ccccc1	-1.3	97.6*	139.3
COc1ccc(C2NC(=O)C(C#N)=C(S)N2c2ccc(C)cc2)cc1OC (stereo not drawn)	0.5	35.0	i
O=C(CSc1n[nH]c(=O)n1-c1ccccc1)N1CCOCC1	1.8	1.6	166.9
Cc1cccn2c(=O)c3cc(C(=O)NCCN4CCOCC4)c(=N)n(CCCN4CCOCC4)c3nc12	-4.0	5.4	218.5
O=C(c1cc(F)c(F)cc1Cl)N1CCN(S(=O)(=O)c2cccs2)CC1	-3.6	.	.
COc1ccccc1N(C)S(=O)(=O)c1ccc(C(=O)NC2CCCCC2)cc1	-1.0	-2.1	227.5
CCCN1C(=O)c2cc(C(=O)NC3CCCCCC3)ccc2C1O (stereo not drawn)	-10.3	96.3*	305.4
CCN(CC)CCNC(=O)c1ccc(NC(=O)C2CCN(c3ncnc4sc(C)c(C)c34)CC2)cc1	-5.2	3.1	240.2
c1ccc(N/N=C2\CCCc3ccccc32)nc1	2.3	41.1	289.4

Screens: PubChem, several laboratories
